# High-throughput results: PubChem, several laboratories
# PglD DTNB: inhibitors of Campylobacter jejuni PglD acetyltransferase; purified PglD enzyme, DTNB colorimetric CoA detection; inhibition, % at 12.5 µM; hit rate 0.098% among 360,000; AID 602405; in the data active = inhibition above about 16%, passing the limit was not always enough
# Cneo AK release: Cryptococcus neoformans lysis via adenylate kinase release | C. neoformans lysis, adenylate kinase release luminescence, 4 h; normalised: neutral wells 0, clomiphene wells 100 | lysis activity, % at 15 µM | hit rate 0.2% among 360,000;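 active = mean lysis activity across replicates of at least 80%, whatever share of replicates individually reach that level; inactive = mean lysis activity below 80%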
#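 Test system: log-phase Cryptococcus neoformans yeast cells; Quantity: yeast cell density of 5 × 10^6 cells/mL; Buffer or medium: YPD; Doses: single compound concentration per well; Timing: 4 h at 37 °C static, read 1 h later; Measured by: AK luminescence; Read-out basis: lysis from increased AK signal; Control set: Clomiphene as positive control.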
# Mot1-301 SUMO: inhibitors of SUMOylation pathway: yeast Mot1-301 growth rescue; S. cerevisiae Mot1-301 growth rescue, ATP luminescence, 38.5C; percent above DMSO median, 100 means doubled; growth rescue, % at 18.8 µM; hit rate 1% among 320,000; AID 2716;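 active = every valid replicate shows activation above 250% relative to neutral control wells; inactive = the rest, any valid replicate at or below 250%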;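 also: OY570 slx delta 5 strain wells were the positive control but not used for scaling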
# rRNA inh HTS: inhibits bacterial ribosomal RNA function over humanized ribosomes | E. coli WT GFP vs humanized-ribosome RFP mutants, fluorescence, 24 h; hits give low values; DMSO median 0, no signal -100 | GFP signal change (wild-type ribosome), % (no concentration beside the values) | hit rate 1.6% among 350,000;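 active = significant combined selectivity score with lowered wild-type GFP, culture density cut under 30%, mutant RFP and density less affected; inactive = any of these conditions unmet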
# CR mimetic SO: lowers age-related superoxide in aged yeast cells; S. cerevisiae aged cells, superoxide DHE fluorescence; hits give low values; superoxide response (% of plate mean), % at 10 µM; hit rate 0.18% among 330,000;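 active = superoxide response under a set limit, about three screen SD below normal, cut at about 65% in these data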;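 also: yeast aged for seven days with compound at 30 °C before DHE staining; 100% = average MFI of all compound-treated wells on the plate with controls excluded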
# Yeast Mot1 SUMO: SUMO pathway inhibitors in yeast Mot1-301 growth; S. cerevisiae Mot1-301 galactose growth, ATP luminescence, 24 h; -100 = growth of slx-deleted rescue strain; 2,300 tested, under 10 active; growth activity, percent, % at 42 µM; AID 493004; shares compounds with Mot1-301 SUMO;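 active = Signal drops as the depositor expects, and the fitted half-maximal dose is no more than ten times the top valid tested dose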;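 also: more negative values mean stronger growth rescue toward the control strain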
# * hit, by the source's call; x = not tested or not shown; + = active, no number. Hits are enriched below; roughly 2.2% of the tested compounds scored in any of these assays.
SMILES,PglD DTNB,Cneo AK release,Mot1-301 SUMO,rRNA inh HTS,CR mimetic SO,Yeast Mot1 SUMO
COc1ccccc1C(=O)N1C[C@@H]2[C@H](c3ccccc31)[C@H](CO)N2C(=O)Cc1cccnc1,8.0,-2.2,x,2.3,x,x
COc1cc(OC)c(C(=O)N2CCN(c3ccccn3)CC2)cc1OC,-2.0,0.3,798.2*,5.1,104.3,0.5
O=C(N/N=C/c1ccccc1)c1[nH]c2ccc(Br)cc2c1-c1ccccc1,x,x,490.8*,6.1,86.1,0.4
O=C(Nc1ccc2c(c1)oc1ccc(S(=O)(=O)N3CCCC3)cc12)C1CC1,-0.5,-3.4,2.4,x,86.5,x
CCC(C)(C)C1CCc2[nH]nc(C(=O)NC3CCCC3)c2C1 (stereo not given),0.9,1.1,150.9,10.8,115.8,x
COc1ccc(S(=O)(=O)N2CCCOC2CNC(=O)C(=O)NCCCN2CCOCC2)cc1C (stereo not given),-4.8,1.4,415.5*,18.2,94.2,-0.9
O=C(CSc1n[nH]c(=O)[nH]c1=O)Nc1ccc(SC(F)F)cc1,-2.3,-3.0,-1.8,-4.9,92.6,x
O=C(C[C@@H]1CC[C@H](NC(=O)Nc2ccc(F)cc2)[C@@H](CO)O1)NCc1ccccn1,-2.3,-0.6,x,0.1,x,x
C(=N\Nc1ccc2nncn2n1)/c1ccccn1,5.6,0.6,498.8*,-34.2*,101.7,0.2
COc1nc(OC)nc(N2CCC(C(=O)NC3CCCCCC3)CC2)n1,-2.5,-0.1,382.1*,x,102.7,0.6
COc1ccc(CCNC(=O)c2ccc(-c3cccc([N+](=O)[O-])c3)o2)cc1OC,x,x,7.0,-25.1,103.6,x
CC(C)NC(=O)N1C[C@@H]2C(c3ccc(Br)cc3)[C@H](C1)N2Cc1ccc(F)cc1 (stereo not given in full),x,x,x,-2.5,x,x
CO[C@H]1CN(C)C(=O)c2ccc(NC(=O)C3CCCCC3)cc2OC[C@H](C)N(Cc2cccnc2)C[C@@H]1C,x,x,x,-1.8,x,x
COc1ccccc1N(CC(=O)NCC1CCCO1)C(=O)CCC(=O)Nc1cc(C)on1 (stereo not given),3.4,-1.1,751.8*,6.3,92.5,-0.2
O=C(CN1CCN(c2ccccn2)CC1)Nc1ccccc1F,-1.2,0.0,-24.1,8.5,95.4,x
Cc1nc(-c2ccc(Cl)cc2)sc1C1(C)CC(c2c(Cl)cccc2Cl)=NO1 (stereo not given),1.5,2.9,420.8*,14.6,96.5,0.2
S=C(NCc1ccc2c(c1)OCO2)NC1CCN(Cc2ccccc2)CC1,4.3,1.0,20.4,-5.0,95.3,x
COc1ccc(-n2c(C)cc(C(=O)CN3C(=O)NC4(CCCc5sccc54)C3=O)c2C)cc1 (stereo not given),x,x,+,x,108.7,-1.0
O=C(Nc1ccc([N+](=O)[O-])cn1)c1ccc2c(c1)OCO2,x,x,604.7*,7.0,99.1,1.5
COc1ccccc1-c1ccc([C@H]2[C@@H](C#N)N(C(=O)C3CC3)[C@H]2CO)cc1,0.1,4.0,x,-0.1,x,x
CCOc1ccc(NC(=O)CNc2ccc(C)cc2Cl)cc1,2.5,-8.1,810.9*,x,110.1,-0.9
C[C@H](CO)N1C[C@H](C)[C@@H](CN(C)C)Oc2ncc(C#CCN(C)C)cc2C1=O,-0.2,-1.5,x,10.1,x,x
CCOc1ccccc1N(CC(=O)NCC1CCCO1)C(=O)CCC(=O)Nc1cc(C)on1 (stereo not given),-6.0,-0.8,-20.3,-2.5,87.2,x
CC(NC(=O)c1cnc2n(c1=O)CCS2)c1ccccc1 (stereo not given),6.4,1.8,994.4*,x,97.3,0.1
CCCOc1ccc(C(=O)NCc2ccco2)cc1,1.5,-0.3,684.5*,x,107.7,-0.2
SMILES,PglD DTNB,Cneo AK release,Mot1-301 SUMO,rRNA inh HTS,CR mimetic SO,Yeast Mot1 SUMO
CCNC(=O)C[C@H]1CC[C@@H]2[C@H](COC[C@H](O)CN2C(=O)c2cc(Cl)cc(Cl)c2)O1,-2.2,-0.5,x,0.7,x,x
O=S(=O)(c1cccc(-c2nnco2)c1)N1CCCC1,-6.8,1.1,+,19.4,107.7,0.3
COc1cc(/C=N/NC2=NS(=O)(=O)c3ccccc32)cc(OC)c1OC,-2.5,0.7,629.7*,2.0,94.2,0.2
Cc1ccc(S(=O)(=O)NCC[C@@H]2CC[C@H](NS(=O)(=O)c3ccccc3Cl)[C@H](CO)O2)cc1,-0.6,0.6,x,-2.8,x,x
C[C@H](CO)N1C[C@H](C)[C@@H](CN(C)Cc2ccc(Cl)c(Cl)c2)Oc2ccc(NC(=O)CCC(F)(F)F)cc2C1=O,0.1,-6.1,x,-3.3,x,x
O=C(N/N=C/c1ccc([N+](=O)[O-])o1)c1cc2ccccc2o1,x,x,3.6,4.1,97.4,x
CCC1=Nc2cc(C(=O)NCc3ccco3)ccc2Sc2ccccc21,x,x,397.2*,x,95.0,1.2
O=C(Nc1ccc(F)cc1)Nc1ccc2c(c1)[C@H]1C[C@H](CC(=O)N3CCOCC3)O[C@H](CO)[C@H]1O2,-1.1,-11.1,x,0.8,x,x
CN(CC(=O)NC(=O)NCc1ccccc1)Cc1ccc(Cl)cc1,x,x,4.3,x,90.6,x
NC(=O)C1CCN(C2CC(=O)N(c3ccc(F)c(Cl)c3)C2=O)CC1 (stereo not given),-4.8,-0.4,649.2*,x,105.5,-0.8
CCn1cc(CCC(=O)NCc2ccccc2OC)c2ccccc21,-5.0,1.8,6.7,-13.6,91.3,x
CN1C(=O)/C(=C/c2ccc(OCc3ccccc3F)cc2)NC1=S,1.2,2.4,375.4*,1.2,106.2,-0.4
O=C(Cc1ccccc1)NCC(=O)N/N=C/c1cccnc1,x,x,-7.6,7.5,106.1,x
CC1CCCCC1N=CC1=C(O)CC(C)(C)CC1=O (stereo not given),-2.9,0.6,385.3*,x,98.5,0.0
Cc1cc(S(=O)(=O)N2CCCCC2CCNC(=O)C(=O)NCC2CCCO2)ccc1F (stereo not given),1.2,1.5,390.5*,-0.3,95.7,-0.2
CCOC(=O)/C=C(\C)N1N=C(c2ccccc2)CC1c1ccccc1 (stereo not given),x,x,x,-45.5,79.8,x
O=C(CSc1cccc2cccnc12)Nc1cc(C(=O)O)cc(C(=O)O)c1,0.1,-1.5,577.2*,10.3,102.2,0.8
O=S(=O)(Nc1cccc2cn[nH]c12)c1ccc(F)cc1,-0.4,-4.0,790.1*,x,93.4,0.9
CCOc1ccc(C(=O)NCC2OCCc3ccccc32)cc1 (stereo not given),-1.0,-1.9,747.5*,x,91.1,0.2
